The values below come from ChEMBL document CHEMBL1681751, “Synthesis and biological evaluation of imidazolo[2,1-b]benzothiazole derivatives, as potential p53 inhibitors” (Bioorg Med Chem, 2011).

Calls of active or inactive are those of the source. The calls are words filed in the database; no cut-off is given here.

In data set [1] the test system is IGROV-1. Nature of the data set: Antitumor activity against human IGROV1 cells xenografted in athymic Swiss nude mouse assessed as tumor volume inhibition at 9 mg/kg, iv every 4 days for 4 administration. It counts as functional. Details: scale not given: the % may be the effect or the level left. The method in brief:
(§1)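 Female athymic Swiss nude mice received IGROV-1 tumors sc in the right flank (10^7 cells/mouse), then maintained by serial sc passage of about 3x3x3 mm fragments. Dosing was iv, q4dx4, starting when tumors were about 80 mg. Read-out was % tumor volume inhibition, treated vs control, 4 mice per group, Student's t-test vs control.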
A general note: Xenograft models place foreign cells or tissue in a host animal.

Data set [2] deals with Mus musculus. Description: Toxicity in athymic Swiss nude mouse assessed as body weight loss at 3 mg/kg, iv every 4 days for 4 administration. It counts as organism-based. Details: dose 3 mg/kg, route intravenous. The following applies: in vivo, 96 h. The method in brief:
(§2)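 Female athymic Swiss nude mice with sc IGROV-1 xenografts were dosed iv every four days for 4 administrations (q4dx4), 4 mice per group. Toxicity was scored as % body weight loss from drug treatment, with lethal toxicity counted per group.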

For data set [3], the system named is IGROV-1. Nature of the data set: Antitumor activity against human IGROV1 cells xenografted in athymic Swiss nude mouse assessed as tumor volume inhibition at 3 mg/kg, iv every 4 days for 4 administration. The format is functional. Details: scale not given: the % may be the effect or the level left. Summed up:
as §1

The test system of data set [4] is Mus musculus. Description: Toxicity in athymic Swiss nude mouse assessed as body weight loss at 9 mg/kg, iv every 4 days for 4 administration. Conditions: in vivo, 96 h. The format is organism-based. Details: dose 9 mg/kg, route intravenous. Summed up:
as §2

Data set [5] has as its system Mus musculus. Nature of the data set: Toxicity in athymic Swiss nude mouse assessed as lethal toxicity at 3 mg/kg, iv every 4 days for 4 administration. Also on record: dose 3 mg/kg, route intravenous. Conditions: in vivo, 96 h. The format is organism-based. Summed up: (§3)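 Female athymic Swiss nude mice bearing sc IGROV-1 human ovarian carcinoma xenografts (10^7 exponentially growing cells/mouse into right flank; lines kept by serial sc fragment passage). Dosed iv every four days for 4 administrations (q4dx4), starting when tumors were measurable (around 80 mg). Lethal toxicity scored as animals dying per group (4 mice/group).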

Data set [6] relates to IGROV-1. Nature of the data set: Antiproliferative activity against human IGROV1 cells after 72 hrs by cell counter. It counts as functional, cell-based. The method in brief:
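Log-phase cells seeded in duplicate; for the paclitaxel combination, cells got compound 2 h before the antimicrotubule agent. Final DMSO at most 0.5%. After treatment, adherent cells were trypsinized and counted with a cell counter. IC50 is the concentration giving 50% fewer cells than untreated control.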

In data set [7] the test system is Mus musculus. Nature of the data set: Toxicity in athymic Swiss nude mouse assessed as lethal toxicity at 9 mg/kg, iv every 4 days for 4 administration. The format is organism-based. Details: dose 9 mg/kg, route intravenous. The following applies: in vivo, 96 h. Summed up:
as §3

The subject of data set [8] is IGROV-1. Nature of the data set: Reduction of paclitaxel-induced p21 expression in human IGROV1 cells at 5 uM after 24 hrs by Western blot analysis. The format is functional, cell-based. The method in brief: (§4)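 IGROV-1 cells were treated 24 h with paclitaxel 0.12 µM, compound, or both, then lysed. p53 and p21waf1 were detected by Western blot.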
The subject of data set [9] is IGROV-1. Nature of the data set: Reduction of paclitaxel-induced p21 expression in human IGROV1 cells at 10 uM after 24 hrs by Western blot analysis. It counts as functional, cell-based. The method in brief:
as §4

Data set [10] concerns IGROV-1. Description: Reduction of paclitaxel-induced p21 expression in human IGROV1 cells at 0.12 uM after 24 hrs by Western blot analysis. The format is functional, cell-based. Summed up: as §4
(In general: Immunoblotting shows a protein as a band on a membrane.)

The test system of data set [11] is IGROV-1. Description: Reduction of paclitaxel-induced p21 expression in human IGROV1 cells at 0.3 uM after 24 hrs by Western blot analysis. The format is functional, cell-based. The method in brief: as §4
Data set [12] deals with IGROV-1. Description: Induction of apoptosis in human IGROV1 cells at 0.12 uM after 72 hrs by TUNEL assay. It counts as functional. The method in brief:
(§5)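 IGROV-1 cells were exposed for 72 h; in the combination they were pretreated 2 h with compound before paclitaxel. Cells were fixed in 4% paraformaldehyde for 60 min at room temperature and washed. TUNEL labelling with fluorescein was read by flow cytometry as % TUNEL-positive cells, with at least three independent experiments.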

In data set [13] the test system is U2OS. Nature of the data set: Antitumor activity against human U2OS cells xenografted in athymic Swiss nude mouse at 24 mg/kg, iv administered every 4 days relative to paclitaxel. Also on record: dose 24 mg/kg. The format is functional, organism-based. The method in brief: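 U2OS osteosarcoma tumors were grown sc in female athymic Swiss nude mice from 10^7 cells/mouse and kept by serial fragment passage. Dosing was iv every four days for 4 administrations, alone or combined with paclitaxel, starting at about 80 mm3. Controls received solvent. Tumor growth and complete regressions were followed.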

Data set [14] has as its system IGROV-1. Nature of the data set: Induction of apoptosis in human IGROV1 cells at 5 uM after 72 hrs by TUNEL assay. The format is functional. Summed up: as §5
Data set [15] concerns IGROV-1. Description: Antitumor activity against human IGROV1 cells xenografted in athymic Swiss nude mouse assessed as tumor volume inhibition at 18 mg/kg, iv every 4 days for 4 administration. The format is functional. Also on record: scale not given: the % may be the effect or the level left. The method in brief:
as §1

Data set [16] concerns Mus musculus. Description: Toxicity in athymic Swiss nude mouse assessed as lethal toxicity at 18 mg/kg, iv every 4 days for 4 administration. The format is organism-based. Also on record: dose 18 mg/kg, route intravenous. The following applies: in vivo, 96 h. The method in brief: as §3
Data set [17] concerns Mus musculus. Nature of the data set: Toxicity in athymic Swiss nude mouse assessed as body weight loss at 18 mg/kg, iv every 4 days for 4 administration. The format is organism-based. Details: dose 18 mg/kg, route intravenous. The following applies: in vivo, 96 h. Summed up:
as §2

Take `Cl.NCc1ccc(-c2cn3c(n2)sc2ccccc23)cc1`: the Activity in [1] is 46%; in data set [2], 3%; in [3], 15%; in [4] it was 5%; in data set [5], “Non-toxic”; in data set [7], “Non-toxic”. The molecule also had an IC50 in data set [6] (igrov-1) of 0.3 µM. In turn, `Cc1ccc(-c2cn3c4c(sc3n2)CCCC4)cc1` gave an IC50 in data set [6] (Homo sapiens, IGROV-1, 72 h) of 23 µM.

As for `O=Cc1ccc(-c2cn3c(n2)sc2ccccc23)cc1`, 6 µM corresponded to half-maximal inhibition in data set [6] (Homo sapiens, IGROV-1, 72 h) (IC50). In [6] (Homo sapiens, IGROV-1, 72 h), `OCc1ccc(-c2cn3c(n2)sc2ccccc23)cc1` yielded an IC50 of 7 µM. Still for that read-out and setting: to `CC(=O)NCc1ccc(-c2cn3c4c(sc3n2)CCCC4)cc1` belongs 28 µM.

On to `Nc1ccc(-c2cn3c(n2)sc2ccccc23)cc1` [listing 1 of 3 here], for which the outcome in data set [8], in data set [9], in data set [10] and in [11] was Active.

In the case of `Nc1ccc(-c2cn3c4c(sc3n2)CCCC4)cc1` [listing 1 of 3 here], the outcome in [8], in data set [9], in [10] and in data set [11] was Active. Molecule `Nc1ccc(-c2cn3c4c(sc3n2)CCCC4)cc1` [listing 2 of 3 here] gave an IC50 in data set [6] (igrov-1) of 19 µM. On to `N#Cc1ccc(-c2cn3c(n2)sc2ccccc23)cc1`, for which 0.03 µM corresponded to half-maximal inhibition in data set [6] (Homo sapiens, IGROV-1, 72 h) (IC50).

In data set [6] (Homo sapiens, IGROV-1, 72 h), `Cc1ccc(-c2cn3c(n2)sc2ccccc23)cc1` returned an IC50 of 0.3 µM. Same read-out and setting: to `CCn1c2ccccc2n2cc(-c3ccc(C#N)cc3)nc12` belongs 4.5 µM.

In turn, `CC(=O)O[C@H]1C(=O)[C@@]2(C)[C@H]([C@H](OC(=O)c3ccccc3)[C@]3(O)C[C@H](OC(=O)[C@H](O)[C@@H](NC(=O)c4ccccc4)c4ccccc4)C(C)=C1C3(C)C)[C@]1(OC(C)=O)CO[C@@H]1C[C@@H]2O` [PACLITAXEL] came in with an Activity in data set [12] of 13%. In addition, in data set [13], the result was inactive.

In the case of `NCc1ccc(-c2cn3c(n2)sc2ccccc23)cc1` [listing 1 of 2 here], the result in [8], in data set [9], in data set [10] and in data set [11] was Active.

Regarding `NCc1ccc(-c2cn3c4c(sc3n2)CCCC4)cc1` [listing 1 of 2 here], the outcome in data set [8], in data set [9], in [10] and in data set [11] was Active. `Nc1ccc(-c2cn3c(n2)sc2ccccc23)cc1` [listing 2 of 3 here]: inhibition in data set [6] (igrov-1) was half-maximal at 5 µM (IC50). For the molecule `NCc1ccc(-c2cn3c(n2)sc2ccccc23)cc1` [listing 2 of 2 here], inhibition in data set [6] (igrov-1) was half-maximal at 0.03 µM (IC50). The molecule `CC(=O)NCc1ccc(-c2cn3c(n2)sc2ccccc23)cc1` registered an IC50 in data set [6] (Homo sapiens, IGROV-1, 72 h) of 12 µM. As to `Nc1ccc(-c2cn3c(n2)sc2ccccc23)cc1` [listing 3 of 3 here], in data set [6] (igrov-1), the IC50 worked out at 1 µM. For `COc1ccc(-c2ccc(-c3cn4c(n3)sc3ccccc34)cc2)cc1`, the IC50 in data set [6] (Homo sapiens, IGROV-1, 72 h) is < 1 µM. In turn, `Nc1ccc(-c2cn3c4c(sc3n2)CCCC4)cc1` [listing 3 of 3 here] registered an Activity in data set [14] of 4%. The same molecule came in with an IC50 in data set [6] (igrov-1) of 4 µM. As to `Cn1c2ccccc2n2cc(-c3ccc(C#N)cc3)nc12`, the midpoint of inhibition in data set [6] (Homo sapiens, IGROV-1, 72 h), the IC50, lay at 7 µM. In turn, `Brc1ccc(-c2cn3c(n2)sc2ccccc23)cc1` came in with an IC50 in data set [6] (Homo sapiens, IGROV-1, 72 h) of 0.3 µM. `CC(C)NC(=O)CCNCc1ccc(-c2cn3c(n2)sc2ccccc23)cc1` had a half-inhibitory concentration (IC50) in data set [6] (Homo sapiens, IGROV-1, 72 h) of 5 µM. Take `O=[N+]([O-])c1ccc(-c2cn3c(n2)sc2ccccc23)cc1`: the IC50 in data set [6] (Homo sapiens, IGROV-1, 72 h) was found to be 2 µM. Turning to `Cl.NCc1ccc(-c2cn3c4c(sc3n2)CCCC4)cc1`, the Activity in data set [1] was 21%; in [15] it was 27%; in data set [16], “Non-toxic”; in data set [4] it was 6%; in data set [17], 4%; in [7], “Non-toxic”. In addition, in data set [6] (igrov-1), it took 31 µM to reach half-maximal inhibition (IC50). Consider `N#Cc1ccc(-c2cn3c4c(sc3n2)CCCC4)cc1`, for which, in data set [6] (Homo sapiens, IGROV-1, 72 h), half-maximal inhibition (IC50) was put at 8 µM. `NCCC(=O)NCc1ccc(-c2cn3c(n2)sc2ccccc23)cc1` gave an IC50 in data set [6] (Homo sapiens, IGROV-1, 72 h) of 3 µM. On to `NCc1ccc(-c2cn3c4c(sc3n2)CCCC4)cc1` [listing 2 of 2 here], for which the IC50 in data set [6] (igrov-1) came to 12 µM.

What is called IC50 is the concentration that inhibits the measured activity by half.
